# TRPN1 ag – agonists of zebrafish TRPN1 channel; HEK293 zebrafish TRPN1-YFP, Fluo-8 calcium fluorescence; 100% = response to 87 µM carbachol; activation, % at 3 µM; actives 0.18% (n = 220,000); AID 1424;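 active means activation above its plate's cutoff, the mean activation of test wells on that plate plus 3 SD, cut at about 19% in these data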
#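 Assay system: Zebrafish TRPN1-YFP in HEK293 cells | Incubation: Dye loading 1 h at 37 °C, then 30 min room temperature | Measured by: Kinetic Fluo-8 fluorescence, ex 470-495, em 515-575 nm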
# CRFR2-BP antag – blocks CRF-induced signaling of the CRF-BP/CRF-R2 complex. actives 0.59% (n = 350,000). inhibition, % at 11.8 µM. AID 588475. HEK293 CRF-R2/CRF-BP, CRF-induced calcium fluorescence;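 active means inhibition of the ligand-induced calcium signal above about 50% at the single tested concentration, limit read from the data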
# TRPML3 agonist – human mucolipin-3 channel agonism. AID 1448. actives 0.29% (n = 220,000). activation, % at 3 µM. Q8TDD5. HEK293 TRPML3-YFP, Fluo-8 calcium fluorescence; 100% = the carbachol control signal;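 active means activation above its plate's cutoff, the mean activation of the plate's test wells plus 3 SD, cut at about 12% in these data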
# Target sequence (Q8TDD5 whole entry, looked up): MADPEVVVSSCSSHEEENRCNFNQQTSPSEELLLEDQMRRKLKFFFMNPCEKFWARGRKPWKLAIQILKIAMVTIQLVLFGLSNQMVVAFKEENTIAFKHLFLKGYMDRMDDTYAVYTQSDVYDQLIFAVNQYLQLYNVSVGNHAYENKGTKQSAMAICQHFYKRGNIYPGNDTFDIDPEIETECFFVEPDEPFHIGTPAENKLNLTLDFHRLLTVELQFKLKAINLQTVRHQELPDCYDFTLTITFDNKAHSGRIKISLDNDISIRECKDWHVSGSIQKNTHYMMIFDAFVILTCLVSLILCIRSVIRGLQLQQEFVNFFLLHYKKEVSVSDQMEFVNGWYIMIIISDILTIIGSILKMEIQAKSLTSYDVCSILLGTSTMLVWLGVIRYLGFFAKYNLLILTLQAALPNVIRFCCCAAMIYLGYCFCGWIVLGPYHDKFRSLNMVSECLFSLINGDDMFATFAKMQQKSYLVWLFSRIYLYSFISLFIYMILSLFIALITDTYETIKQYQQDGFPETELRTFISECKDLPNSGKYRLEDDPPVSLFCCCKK
#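 Test system: HEK293 cells stably carrying human TRPML3-YFP; Doses: single dose, 3 µM final nominal compound, 0.3% DMSO final; Schedule: dye loading 1 h 37 °C then 30 min ambient, 125 s read; Technique: Fluo-8 calcium fluorescence; Benchmarks: high control carbachol 87 µM, low control DMSO.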
# CRFR2-BP ag – CRF-BP/CRF-R2 complex agonism; actives 0.46% (n = 350,000); HEK293 CRF-R2/CRF-BP, calcium dye fluorescence (FLIPR); percent of saturating CRF peptide response; activation, % at 13.2 µM;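 active means activation of at least 50%, plus an integration ratio under a set limit after plate pattern correction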
# VIM-2 inh – inhibitors of Pseudomonas aeruginosa VIM-2 metallo-beta-lactamase. actives 0.89% (n = 290,000). AID 1527. purified VIM-2, nitrocefin hydrolysis, epi-absorbance fluorescence. inhibition, % at 5.6 µM;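 active means inhibition above the mean of all tested compounds plus 3 SD, cutoff set per screening run, cut at about 7.5% in these data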;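 further: red hydrolysis product quenches plate fluorescence so inhibitors raise well fluorescence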
# IMP-1 inh – blocks Pseudomonas aeruginosa IMP-1 metallo-beta-lactamase; AID 1556; actives 0.45% (n = 290,000); purified IMP-1, nitrocefin hydrolysis, epi-absorbance fluorescence; inhibition, % at 5.6 µM;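 active means inhibition above the mean plus 3 SD of all compounds in the same screening run, cut at about 4.5% in these data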
#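 Material – recombinant IMP-1 enzyme, purified · Amount – IMP-1 0.2 nM before substrate addition · Medium – HEPES buffer pH 7.1 with ZnSO4 and Brij 35 · Timing – 25 °C, 15 min preincubation, 25 min reaction · Measured by – plate fluorescence quenching by hydrolysis product, ex 480/em 530 nm · Read-out – percent enzyme inhibition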
# Hits are given with their value; . = inactive; / = not tested or not shown. Sampled rows, rich in hits. Any-hit rate of the full collection: about 2.1%.
SMILES,TRPN1 ag,CRFR2-BP antag,TRPML3 agonist,CRFR2-BP ag,VIM-2 inh,IMP-1 inh
Cc1n[nH]c(=S)n1-c1ccccc1,.,.,.,.,10,.
CCOC(=O)Cc1csc(NC(=S)NC(=O)c2ccc([N+](=O)[O-])cc2)n1,.,57.3,.,.,.,.
CC(=O)NC(CC(=O)Oc1ccc(C)cc1Br)c1ccccc1 (stereo not drawn),/,.,/,.,.,.
Cc1ccc(C(=O)Nc2ccc(N3CCN(C)CC3)cc2)cc1,/,.,/,.,9.7,.
COC(=O)c1sc(NC(=S)NC(=O)c2ccc(F)cc2)nc1C,.,/,.,/,.,.
COc1ccc(CCNC(=O)c2cc3c(=O)n4cccc(C)c4nc3n(CCCN3CCOCC3)c2=N)cc1,/,.,/,.,7.8,.
O=C(Nc1cccc(Cl)c1)c1cccc(N2C(=O)C3CC=CCC3C2=O)c1 (stereo not drawn),/,.,/,.,.,17.8
O=C(CS(=O)(=O)c1ccccc1)Nc1nnc(-c2cccs2)o1,/,.,/,.,/,/
O=C(c1cccc([N+](=O)[O-])c1)c1ccc2c(c1)OCCOCCOCCO2,.,58,.,.,.,.
Cc1ccc(Cn2c(CCC(=O)O)nc3ncccc3c2=O)cc1,/,.,/,.,.,.
COc1cc(C)ccc1OCc1cc(C(=O)N(Cc2c(C)nn(C)c2C)C2CC2)no1,/,.,/,.,.,.
CCN1CCN(C(=O)C2=C(C(=O)O)CCCC2)CC1,.,.,.,.,.,12.7
Cc1ccc(C)c(NC(=S)NCCSc2ccc(Cl)cc2)c1,.,.,.,.,.,.
Cc1cccn2c(=O)c3cc(C(=O)NCC4CCCO4)c(=N)n(C4CCCCC4)c3nc12 (stereo not drawn),/,.,/,.,8.0,.
Cc1ccccc1C(=O)NCCN1CCOCC1,.,.,.,.,.,.
CCOC(=O)C1CCCN(C(=O)c2cccc(S(=O)(=O)N(Cc3ccccc3)c3ccccc3OC)c2)C1 (stereo not drawn),/,50.9,/,.,/,/
CSc1nc(-c2ccc(N(C)C)cc2)c(C#N)c(=O)n1C,.,.,.,62,.,.
CC1(C)COCN1S(=O)(=O)c1ccc(C(=O)Nc2nnc(-c3ccc(Cl)s3)o2)cc1,.,.,.,90,.,.
CCOCCn1c(SCC(=O)OCc2ccccc2)nc2c1c(=O)[nH]c(=O)n2C,/,.,/,56,/,/
O=c1c2ccccc2c(-c2cccc(C(F)(F)F)c2)nn1-c1ccccc1,.,.,.,.,.,.
CCCc1nnc(NC(=O)Cn2c(=O)oc3cc(Br)ccc32)s1,.,.,.,79,.,.
CCOC(=O)c1ccc(/C=C2/C=C(c3ccccc3)N(c3ccc(Cl)c(C(=O)O)c3)C2=O)cc1,.,.,.,96,.,.
Cc1ccc(OCC(=O)NNC(=O)CCc2ccccc2)c(Br)c1,/,.,/,.,.,.
Cc1cc(/C=N/NC(=O)c2ccoc2C)cc(C)c1O,/,68,/,.,/,/
O=C(O)CC/C(=C\c1ccc(N2CCOCC2)c([N+](=O)[O-])c1)c1nc2ccccc2s1,.,.,.,.,.,.
SMILES,TRPN1 ag,CRFR2-BP antag,TRPML3 agonist,CRFR2-BP ag,VIM-2 inh,IMP-1 inh
C[C@H](CO)N1C[C@H](C)[C@@H](CN(C)S(C)(=O)=O)Oc2c(NC(=O)c3ccncc3)cccc2C1=O,/,.,/,.,/,/
Cc1cccc2[nH]c(CN(C)C(=O)CC3C(=O)NCCN3CC(C)(C)C)nc12 (stereo not drawn),.,.,.,.,.,.
CN(c1ccccc1)S(=O)(=O)c1cccc(NC(=O)COc2cccc([N+](=O)[O-])c2)c1,/,52,/,.,/,/
COc1ccc2cc(C3=CC(=O)CC(C)(C)C3=O)ccc2c1,/,.,/,.,/,/
CCOP(=O)(O)c1ccccc1OCCOCCOc1ccccc1P(=O)(O)OCC,.,.,.,.,.,.
Cc1ccc(C(=O)NNC(=S)NC(=O)c2ccc(Cl)cc2Cl)cc1,70,.,43,156,.,.
CN1CCC[C@H]1CCNc1ccc2c(=O)c3ccccc3n(C)c2c1,/,.,/,.,/,/
COC(=O)c1sccc1NS(=O)(=O)c1ccccc1,/,118,/,.,.,.
Oc1c(Br)cc(Br)cc1C=Nc1cccnc1,/,.,/,.,.,28
OCCN=Cc1c(O)[nH]c2ccccc12,.,.,.,.,.,.
Nc1cccc2c1C(=O)N(C(=O)/C=C/c1cccc(F)c1)C2=O,.,.,.,.,.,.
C[C@@H]1CN([C@@H](C)CO)C(=O)c2cc(C#CCN(C)C)cnc2O[C@H]1CN(C)Cc1ccc2c(c1)OCO2,/,.,/,.,/,/
CCOC(=O)c1c(-c2ccccc2)csc1NC(=O)c1cccc(N2C(=O)CCC2=O)c1,.,.,.,.,.,.
Clc1ccc(-c2nnc3sc(-c4ccc(Br)o4)nn23)cc1,.,.,.,52.5,.,.
COc1ccc(CN2CC(=O)N(c3cccc(Cl)c3)C2=S)cc1OC,/,90,/,.,.,.
Oc1c(Br)cc(Br)cc1C=Nc1ccc2[nH]ncc2c1,.,.,.,.,.,.
O=C(CCc1c[nH]c2ccccc12)OCC(=O)N1CCN(S(=O)(=O)c2ccccc2)CC1,/,.,/,.,/,/
C=CCn1c2ccccc2c2nnc(SCC(=O)O)nc21,/,.,/,.,.,.
COc1ccccc1C1=NOC(C)(c2nnc(-c3cccc(Cl)c3)o2)C1 (stereo not drawn),/,.,/,.,/,/
Cc1ccc(NC(=O)c2cc(S(=O)(=O)N3CCCCC3)c[nH]2)cc1C,/,.,/,.,.,.
CCOC(=O)C1C(C)=CC(=O)CC1c1ccco1 (stereo not drawn),.,67,.,.,.,.
Cc1c(N=Cc2cc(Br)cc(Br)c2O)cccc1C(=O)O,.,.,.,.,.,.
Cc1cc(C(=O)N2CCCC(C(=O)c3ccc4ccccc4c3)C2)nn1C (stereo not drawn),.,.,.,.,.,.
O=C(O)CN1C(=O)c2cccc3c(Br)ccc1c23,/,.,/,.,.,.
Cc1ccc(C)c(NC(=S)NCCCN2CCOCC2)c1,.,126,.,.,.,.
Clc1ccc(NN(Cc2ccncc2)c2ccc(Cl)cc2)cc1,/,.,/,51,/,/
Cc1cc(C)n(-c2ccc(C(=O)NCC(c3ccco3)N3CCCC3)cc2)n1 (stereo not drawn),/,.,/,.,/,/
O=C(/C=C/c1ccco1)NC(=S)Nc1cccc(C(=O)O)c1,/,.,/,.,.,8.9
O=C(CSc1nnc(NC(=O)c2cccc(F)c2)s1)NC1CC1,/,.,/,.,.,.
CCCCCNC1=CC(=O)CC(c2ccccc2)C1 (stereo not drawn),.,81,.,.,.,.

# Source: PubChem BioAssay
